Reference: ChEMBL document CHEMBL4689842, “EUbOPEN Chemogenomics Library wave 1” (2021)

Assays:
Format in all cases: toxicity, cell-based
Fibroblast = test: Multiplex assay against human fibroblast
Outline: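 On a CQ1 microscope at 37°C and 5% CO2, live cells were imaged after compound addition. They had been stained at seeding with Hoechst33342, BioTracker Green Microtubule Cytoskeleton Dye, MitoTracker Red and Annexin V Alexa Fluor 680. CellPathfinder machine-learning gating assigned cells to Hoechst high-intensity objects or normal cells, normal cells to healthy, pyknosed or fragmented nuclei, and pyknosed cells to mitotic or apoptotic. Tubulin, mitochondrial-mass and membrane-permeability phenotypes are per cents of healthy-nucleus cells.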

HEK-293T = test: Incucyte cell viability with HEK293T; conditions: human, 10 µM, compound concentration 10 uM; further: filed as whole numbers so only -1 and 0 and 1 occur
U2OS = test: Incucyte cell viability with U2OS; conditions: human, 10 µM, compound concentration 10 uM; further: filed as whole numbers so only -1 and 0 and 1 occur
[1] = 12 h, 1 µM, compound concentration 1 uM, replicate 1
[2] = 12 h, 1 µM, compound concentration 1 uM, replicate 2
[3] = 12 h, 10 µM, compound concentration 10 uM, replicate 1
[4] = 12 h, 10 µM, compound concentration 10 uM, replicate 2
[5] = 24 h, 1 µM, compound concentration 1 uM, replicate 1
[6] = 24 h, 1 µM, compound concentration 1 uM, replicate 2
[7] = 24 h, 10 µM, compound concentration 10 uM, replicate 1
[8] = 24 h, 10 µM, compound concentration 10 uM, replicate 2
[9] = 48 h, 1 µM, compound concentration 1 uM, replicate 1
[10] = 48 h, 1 µM, compound concentration 1 uM, replicate 2
[11] = 48 h, 10 µM, compound concentration 10 uM, replicate 1
[12] = 48 h, 10 µM, compound concentration 10 uM, replicate 2
[13] = 6 h, replicate number 1, timepoint 6 hours
[14] = 12 h, replicate number 1, timepoint 12 hours
[15] = 18 h, replicate number 1, timepoint 18 hours
[16] = 24 h, replicate number 1, timepoint 24 hours

## CCCCCNC(=N)N/N=C/c1c[nH]c2ccc(OC)cc12.O=C(O)/C=C\C(=O)O [TEGASEROD MALEATE]
Fibroblast; [1]
  Population Apoptotic (%): 65%
  Population Fragmented Nuclei (%): 25%
  Population Healthy Nuclei (%): 47%
  Population Hoechst High Intensity Objects (%): 8%
  Population Membrane Permeable-Phenotype (%): 10%
  Population Mitochondria Different-Phenotype (%): 0%
  Population Mitotic Cells (%): 34%
  Population Normal (%): 91%
  Population Pyknosed Nuclei (%): 27%
  Population Tubulin-Different-Phenotype (%): 22%
  Total Cell Count: 114
Fibroblast; [2]
  Population Apoptotic (%): 20%
  Population Fragmented Nuclei (%): 12%
  Population Healthy Nuclei (%): 79%
  Population Hoechst High Intensity Objects (%): 3%
  Population Membrane Permeable-Phenotype (%): 4%
  Population Mitochondria Different-Phenotype (%): 22%
  Population Mitotic Cells (%): 80%
  Population Normal (%): 96%
  Population Pyknosed Nuclei (%): 8%
  Population Tubulin-Different-Phenotype (%): 14%
  Total Cell Count: 74
Fibroblast; [3]
  Population Apoptotic (%): 50%
  Population Fragmented Nuclei (%): 34%
  Population Healthy Nuclei (%): 12%
  Population Hoechst High Intensity Objects (%): 20%
  Population Membrane Permeable-Phenotype (%): 6%
  Population Mitochondria Different-Phenotype (%): 50%
  Population Mitotic Cells (%): 49%
  Population Normal (%): 80%
  Population Pyknosed Nuclei (%): 52%
  Population Tubulin-Different-Phenotype (%): 62%
  Total Cell Count: 155
Fibroblast; [4]
  Population Apoptotic (%): 100%
  Population Fragmented Nuclei (%): 22%
  Population Healthy Nuclei (%): 3%
  Population Hoechst High Intensity Objects (%): 35%
  Population Membrane Permeable-Phenotype (%): 100%
  Population Mitochondria Different-Phenotype (%): 100%
  Population Mitotic Cells (%): 0%
  Population Normal (%): 64%
  Population Pyknosed Nuclei (%): 73%
  Population Tubulin-Different-Phenotype (%): 100%
  Total Cell Count: 64
Fibroblast; [5]
  Population Apoptotic (%): 52%
  Population Fragmented Nuclei (%): 24%
  Population Healthy Nuclei (%): 56%
  Population Hoechst High Intensity Objects (%): 10%
  Population Membrane Permeable-Phenotype (%): 15%
  Population Mitochondria Different-Phenotype (%): 1%
  Population Mitotic Cells (%): 47%
  Population Normal (%): 90%
  Population Pyknosed Nuclei (%): 18%
  Population Tubulin-Different-Phenotype (%): 35%
  Total Cell Count: 100
Fibroblast; [6]
  Population Apoptotic (%): 87%
  Population Fragmented Nuclei (%): 10%
  Population Healthy Nuclei (%): 77%
  Population Hoechst High Intensity Objects (%): 5%
  Population Membrane Permeable-Phenotype (%): 5%
  Population Mitochondria Different-Phenotype (%): 21%
  Population Mitotic Cells (%): 12%
  Population Normal (%): 94%
  Population Pyknosed Nuclei (%): 12%
  Population Tubulin-Different-Phenotype (%): 7%
  Total Cell Count: 89
Fibroblast; [7]
  Population Apoptotic (%): 74%
  Population Fragmented Nuclei (%): 39%
  Population Healthy Nuclei (%): 7%
  Population Hoechst High Intensity Objects (%): 18%
  Population Membrane Permeable-Phenotype (%): 12%
  Population Mitochondria Different-Phenotype (%): 37%
  Population Mitotic Cells (%): 25%
  Population Normal (%): 81%
  Population Pyknosed Nuclei (%): 53%
  Population Tubulin-Different-Phenotype (%): 75%
  Total Cell Count: 133
Fibroblast; [8]
  Population Apoptotic (%): 100%
  Population Fragmented Nuclei (%): 44%
  Population Healthy Nuclei (%): 26%
  Population Hoechst High Intensity Objects (%): 39%
  Population Membrane Permeable-Phenotype (%): 100%
  Population Mitochondria Different-Phenotype (%): 100%
  Population Mitotic Cells (%): 0%
  Population Normal (%): 60%
  Population Pyknosed Nuclei (%): 28%
  Population Tubulin-Different-Phenotype (%): 100%
  Total Cell Count: 70
Fibroblast; [9]
  Population Apoptotic (%): 50%
  Population Fragmented Nuclei (%): 37%
  Population Healthy Nuclei (%): 58%
  Population Hoechst High Intensity Objects (%): 15%
  Population Membrane Permeable-Phenotype (%): 10%
  Population Mitochondria Different-Phenotype (%): 1%
  Population Mitotic Cells (%): 50%
  Population Normal (%): 84%
  Population Pyknosed Nuclei (%): 4%
  Population Tubulin-Different-Phenotype (%): 24%
  Total Cell Count: 115
Fibroblast; [10]
  Population Apoptotic (%): 66%
  Population Fragmented Nuclei (%): 23%
  Population Healthy Nuclei (%): 72%
  Population Hoechst High Intensity Objects (%): 18%
  Population Membrane Permeable-Phenotype (%): 12%
  Population Mitochondria Different-Phenotype (%): 3%
  Population Mitotic Cells (%): 33%
  Population Normal (%): 81%
  Population Pyknosed Nuclei (%): 3%
  Population Tubulin-Different-Phenotype (%): 44%
  Total Cell Count: 94
Fibroblast; [11]
  Population Apoptotic (%): 76%
  Population Fragmented Nuclei (%): 48%
  Population Healthy Nuclei (%): 20%
  Population Hoechst High Intensity Objects (%): 33%
  Population Membrane Permeable-Phenotype (%): 17%
  Population Mitochondria Different-Phenotype (%): 23%
  Population Mitotic Cells (%): 23%
  Population Normal (%): 66%
  Population Pyknosed Nuclei (%): 30%
  Population Tubulin-Different-Phenotype (%): 64%
  Total Cell Count: 127
Fibroblast; [12]
  Population Apoptotic (%): 85%
  Population Fragmented Nuclei (%): 52%
  Population Healthy Nuclei (%): 15%
  Population Hoechst High Intensity Objects (%): 45%
  Population Membrane Permeable-Phenotype (%): 30%
  Population Mitochondria Different-Phenotype (%): 50%
  Population Mitotic Cells (%): 15%
  Population Normal (%): 54%
  Population Pyknosed Nuclei (%): 31%
  Population Tubulin-Different-Phenotype (%): 80%
  Total Cell Count: 115
HEK-293T; 0 h, replicate number 2, timepoint 0 hours
  Growth Rate: 1
HEK-293T; [13]
  Growth Rate: 0
HEK-293T; [14]
  Growth Rate: 0
HEK-293T; [15]
  Growth Rate: 0
HEK-293T; [16]
  Growth Rate: 0
U2OS; [13]
  Growth Rate: 0
U2OS; [14]
  Growth Rate: 0
U2OS; [15]
  Growth Rate: 0
U2OS; [16]
  Growth Rate: 0
